Assays:
A549 [1] = assay: Cytotoxicity against human A549 cells assessed as growth inhibition at 50 uM after 48 hrs by SRB assay relative to control; type: functional; details: A549, 48 h, read-out: GI
How it was run: (§1)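 SRB growth-inhibition run in RPMI-1640/10% FBS at 37°C, 5% CO₂. Cell lines were seeded (PC-3 7000, MCF-7 8000, A549 7500, HCT-116 7000/well) and attached 24 h. The treatment series included 50 μM, with 48 h exposure. Cells were cold-TCA fixed and stained with 0.4% SRB. Dye was solubilized in 10 mM Tris pH 10.4 and read at 540 nm against untreated control.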

PC-3 [2] = assay: Cytotoxicity against human PC3 cells assessed as growth inhibition at 50 uM after 48 hrs by SRB assay relative to control; type: functional; details: PC-3, 48 h, read-out: GI; how it was run: as §1
MCF7 [3] = assay: Cytotoxicity against human MCF7 cells assessed as growth inhibition at 50 uM after 48 hrs by SRB assay relative to control; type: functional; details: MCF7, 48 h, read-out: GI; how it was run: as §1
HCT-116 [4] = assay: Cytotoxicity against human HCT116 cells assessed as growth inhibition at 50 uM after 48 hrs by SRB assay relative to control; type: functional; details: HCT-116, 48 h, read-out: GI; how it was run: as §1
A549 [5] = assay: Cytotoxicity against human A549 cells assessed as growth inhibition after 48 hrs by SRB assay; type: functional, cell-based; details: A549, 48 h
How it was run: (§2)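 Cells were grown in RPMI-1640 with 10% FBS and penicillin/streptomycin at 37°C, 5% CO₂. Seeding was PC-3 7000, MCF-7 8000, A549 7500 and HCT-116 7000 cells/well, with 24 h attachment. Cells were exposed to 1, 5, 10, 30 and 50 μM for 48 h, with a 5-fluorouracil reference. Cells were TCA-fixed (1 h, 4°C) and stained with 0.4% SRB. Bound dye was dissolved in 10 mM Tris pH 10.4 and read at 540 nm. IC50 came from the concentration-response.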

PC-3 [6] = assay: Cytotoxicity against human PC3 cells assessed as growth inhibition after 48 hrs by SRB assay; type: functional, cell-based; details: PC-3, 48 h; how it was run: as §2
HCT-116 [7] = assay: Cytotoxicity against human HCT116 cells assessed as growth inhibition after 48 hrs by SRB assay; type: functional, cell-based; details: HCT-116, 48 h; how it was run: as §2
MCF7 [8] = assay: Cytotoxicity against human MCF7 cells assessed as growth inhibition after 48 hrs by SRB assay; type: functional, cell-based; details: MCF7, 48 h; how it was run: as §2

Compound	inhibition of growth at 50 µM (A549 [1]) [%]	inhibition of growth at 50 µM (PC-3 [2]) [%]	inhibition of growth at 50 µM (MCF7 [3]) [%]	inhibition of growth at 50 µM (HCT-116 [4]) [%]	IC50 (A549 [5]) [µM]	IC50 (PC-3 [6]) [µM]	IC50 (HCT-116 [7]) [µM]	IC50 (MCF7 [8]) [µM]
COc1ccc([C@@H]2C/C(=N/OCc3cn(-c4ccc(NC(=O)c5ccccc5)cc4)nn3)c3cc(CC=C(C)C)c(OC)cc3O2)cc1	31	22	4	8	–	–	–	–
COc1cc2c(cc1CC=C(C)C)C(=O)C[C@@H](c1ccc(Oc3ccc(Br)cc3)cc1)O2	72	55	68	76	–	–	–	–
COc1cc2c(cc1CC=C(C)C)C(=O)C[C@@H](c1ccc(Oc3ccccc3)cc1)O2	46	53	69	76	–	–	–	–
COc1ccc([C@@H]2C/C(=N/O)c3cc(CC=C(C)C)c(OC)cc3O2)cc1	66	45	63	47	–	–	–	–
C#CCOc1ccc([C@@H]2CC(=O)c3cc(CC=C(C)C)c(OC)cc3O2)cc1	53	52	68	75	–	–	–	–
COc1cc2c(cc1CCC(C)C)C(=O)C[C@@H](c1ccc(O)cc1)O2	75	78	81	77	30.5	36.3	34.3	34.5
COc1ccc([C@@H]2C/C(=N/OCc3cn(-c4ccc(NC(C)=O)cc4)nn3)c3cc(CC=C(C)C)c(OC)cc3O2)cc1	19	2	0	6	–	–	–	–
COc1ccc([C@@H]2C/C(=N/OCc3cn(-c4ccc(Cl)cc4C)nn3)c3cc(CC=C(C)C)c(OC)cc3O2)cc1	35	49	37	20	–	–	–	–
COc1cc(O)c(C(=O)/C=C/c2ccc(O)cc2)cc1CC=C(C)C	68	44	73	63	–	–	–	–
COc1cc2c(cc1CC=C(C)C)C(=O)C[C@@H](c1ccc(Oc3cccc([N+](=O)[O-])c3)cc1)O2	37	21	53	46	–	–	–	–
C#CCO/N=C1/C[C@@H](c2ccc(OC)cc2)Oc2cc(OC)c(CC=C(C)C)cc21	64	41	61	65	–	–	–	–
COc1ccc([C@@H]2C/C(=N/OCc3cn(-c4ccccc4CO)nn3)c3cc(CC=C(C)C)c(OC)cc3O2)cc1	100	100	100	100	30.7	26.6	29.9	23.4
COc1cc2c(cc1CC1OC1(C)C)C(=O)C[C@@H](c1ccc(O)cc1)O2 (some centres not stated)	79	92	98	97	29.8	27.4	29	30.9
COc1ccc([C@@H]2C/C(=N/OCc3cn(-c4ccc(C#N)cc4)nn3)c3cc(CC=C(C)C)c(OC)cc3O2)cc1	42	50	40	50	–	–	–	–
COc1ccc([C@@H]2C/C(=N/OCc3cn(-c4ccc(O)cc4)nn3)c3cc(CC=C(C)C)c(OC)cc3O2)cc1	52	64	63	65	–	–	–	–

Source: ChEMBL document CHEMBL4145481, “Synthesis and biological evaluation of novel bavachinin analogs as anticancer agents” (Eur J Med Chem, 2018)
